Assay results reported in ChEMBL document CHEMBL3576766, “Immunomodulatory and Antileishmanial Activity of Phenylpropanoid Dimers Isolated from Nectandra leucantha” (J Nat Prod, 2015).
The source made the active and inactive calls. The calls are words filed in the database; no cut-off is given here.

Assays:
Leishmania donovani [1] = assay: Antileishmanial activity against DsRed2 expressing Leishmania donovani promastigote assessed as parasite death after 48 hrs by flow cytometry; type: functional, organism-based
[2] = Cytotoxicity against BALB/c mouse peritoneal macrophages after 48 hrs by MTT assay; type: cell-based; settings: peritoneal macrophage cell
How it was run: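 BALB/c peritoneal macrophages were seeded at 1×10^5 cells/well and exposed to 0.2 to 600 μM compound for 48 h at 37 °C under 5% CO2. Viability was read by MTT cleavage, with formazan extracted in 10% SDS for 18 h at 24 °C and absorbance read at 570 nm.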

[3] = Selectivity index, ratio of CC50 for BALB/c mouse peritoneal macrophages to IC50 for DsRed2-Leishmania donovani amastigotes; type: functional
Macrophage = assay: Inhibition of IL6 production in DsRed2-Leishmania donovani promastigote infected in C57BL/6 mouse macrophages after 72 hrs by ELISA; type: functional, cell-based
How it was run: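 C57BL/6 bone marrow-derived macrophages (3.5×10^6 cells/well, quadruplicates) were infected with DsRed2-L. donovani promastigotes at 1:10 and treated for 72 h at 37 °C. Supernatant IL-6 was measured by ELISA and reported in pg/mL as mean ± SE.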

[4] = Induction of NO production in C57BL/6 mouse macrophages after 72 hrs by Griess assay; settings: macrophage
Leishmania donovani [5] = assay: Antileishmanial activity against DsRed2 expressing Leishmania donovani amastigotes assessed as parasite death after 72 hrs by flow cytometry

Compound | IC50 (Leishmania donovani [1]) | CC50 [2] | Ratio CC50/IC50 [3] | inhibition (Macrophage) | Activity [4] | IC50 (Leishmania donovani [5]) | IC50 (Leishmania donovani [1]; read-out: IC50)
C=CCc1ccc(Oc2cc([C@H](O)C=C)cc(OC)c2O)c(OC)c1 | Not Active | > 292 µM | >2.9 | Active | Non-toxic | 102 µM | 
SODIUM ANTIMONY GLUCONATE |  | 53.4 µM |  |  |  |  | 307 µM
